In assay [1] the target is recombinant E. faecalis UPPS (EfaUPPS) (Enterococcus faecalis, UniProt Q831K9). The experiment in a line: UPPS inhibition assay. The conditions noted are these: for IC50: EfaUPPS, enzyme-coupled fluorescence assay. In kind it is biochemical.
Assay [2] concerns the target recombinant S. aureus UPPS (SauUPPS) (Staphylococcus aureus, UniProt P60477). In words: UPPS inhibition assay. In kind it is biochemical.
In assay [3] the target is recombinant E. coli UPPS (EcoUPPS) (Escherichia coli, UniProt P60472). In kind it is biochemical.
recombinant E. coli UPPS (EcoUPPS), sequence (P60472 whole entry): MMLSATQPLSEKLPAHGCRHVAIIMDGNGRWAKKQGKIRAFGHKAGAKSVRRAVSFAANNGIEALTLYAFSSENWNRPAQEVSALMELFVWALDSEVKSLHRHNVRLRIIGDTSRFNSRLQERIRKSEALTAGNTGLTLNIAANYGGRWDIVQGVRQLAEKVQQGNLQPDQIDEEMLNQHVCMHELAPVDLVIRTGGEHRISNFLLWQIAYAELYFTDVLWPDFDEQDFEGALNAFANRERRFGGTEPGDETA
The target in assay [4] is wild-type EfaUPPS (Enterococcus faecalis, UniProt Q831K9). The experiment in a line: Surface plasmon resonance binding assay. To be noted: for Kd: read-out: equilibrium dissociation constant (KD), SPR, wild-type EfaUPPS, one-state binding model.
Assay [5] has as its system E. coli 70S ribosome. The experiment in a line: In vitro translation inhibition assay. The conditions noted are these: read-out: IC50, in vitro translation, PURE system. In kind it is biochemical, Escherichia coli.
Assay [6] concerns the target EfaUPPS D29A mutant (Enterococcus faecalis, UniProt Q831K9, D35A). The experiment in a line: UPPS inhibition assay, mutant enzyme. In kind it is biochemical. In a few lines:
(§1)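 Mutant E. faecalis UPPS was His-tagged in pET28a, expressed in E. coli BL21(DE3) (1 mM IPTG, 16 °C, 16 h) and purified by Ni-NTA and gel filtration. Assays ran 30 min at 37 °C in 100 mM Tris-HCl pH 7.5, 0.5 mM MgCl2, 50 mM KCl, 35 μM IPP, 5 μM FPP, 0.005% Triton X-100, and were EDTA-stopped. Released pyrophosphate was read by coupled fluorescence (316/456 nm). Mutant IC50 was compared with wild type; at least three biological replicates.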

Assay [7] relates to E. coli BAS 849 transformed with the empty vector pQE80L. In words: In vivo growth inhibition assay on agar. To be noted: compound at 8 μg/mL, IPTG 0.5 mM. In kind it is cell-based, Escherichia coli. In a few lines: (§2)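 E. coli BAS 849 carried pQE80L (T5 promoter) either empty or bearing the UPPS gene from E. faecalis ATCC 29212, S. aureus ATCC 29213 or E. coli DH5α. Cultures were spread on LB agar with ampicillin, IPTG and test compound, incubated overnight at 37 °C and scored for growth.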

In assay [8] the test system is normal E. coli species. The experiment in a line: MIC, microtiter broth dilution. In kind it is cell-based, Escherichia coli. In a few lines: (§3)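 MICs were measured by broth microdilution in LB broth against E. coli DH5α, BL21(DE3) and BAS 849, the last an outer-membrane-defective strain with raised permeability. Tetracycline and ampicillin served as reference antibiotics. Values are means of at least three biological replicates.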

The target in assay [9] is EfaUPPS S74T mutant (Enterococcus faecalis, UniProt Q831K9, S80T). In words: UPPS inhibition assay, mutant enzyme. In kind it is biochemical. The essentials: as §1
Assay [10] addresses EfaUPPS N31F mutant. The experiment in a line: UPPS inhibition assay, mutant enzyme. In kind it is biochemical, Enterococcus faecalis. To be noted: N31F mutant versus wild-type EfaUPPS. The essentials: as §1
The target of assay [11] is EfaUPPS F73S mutant (Enterococcus faecalis, UniProt Q831K9, F79S). The experiment in a line: UPPS inhibition assay, mutant enzyme. In kind it is biochemical. In a few lines: as §1
The target in assay [12] is EfaUPPS N31A mutant (Enterococcus faecalis, UniProt Q831K9, N37A). In words: UPPS inhibition assay, mutant enzyme. In kind it is biochemical. The essentials: as §1
Assay [13] has as its system Escherichia coli BAS 849. The experiment in a line: MIC, microtiter broth dilution. In kind it is cell-based. The conditions noted are these: E. coli BAS 849, deficient outer-membrane structure. In a few lines: as §3
The target in assay [14] is T1, EfaUPPS M28W mutant (Enterococcus faecalis, UniProt Q831K9, M34W).
T1 sequence (Q831K9 1-271 M34W): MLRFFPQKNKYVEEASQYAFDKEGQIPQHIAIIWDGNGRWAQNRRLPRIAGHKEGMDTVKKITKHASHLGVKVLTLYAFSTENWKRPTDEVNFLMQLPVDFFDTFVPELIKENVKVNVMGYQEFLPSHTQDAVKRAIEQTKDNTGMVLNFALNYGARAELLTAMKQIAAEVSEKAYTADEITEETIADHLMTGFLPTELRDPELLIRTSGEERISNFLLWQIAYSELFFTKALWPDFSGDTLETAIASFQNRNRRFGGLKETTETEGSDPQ
The experiment in a line: UPPS inhibition assay, mutant enzyme. In kind it is biochemical. The conditions noted are these: M28W mutant versus wild-type EfaUPPS. The essentials:
as §1

Assay [15] concerns the target EfaUPPS H46W mutant. The experiment in a line: UPPS inhibition assay, mutant enzyme. In kind it is biochemical, Enterococcus faecalis. To be noted: H46W mutant versus wild-type EfaUPPS. In a few lines:
as §1

In assay [16] the target is EfaUPPS W228A mutant. In words: UPPS inhibition assay, mutant enzyme. In kind it is biochemical, Enterococcus faecalis. To be noted: W228A mutant versus wild-type EfaUPPS. In a few lines:
as §1

The target in assay [17] is EfaUPPS M28E mutant. In words: UPPS inhibition assay, mutant enzyme. In kind it is biochemical, Enterococcus faecalis. The conditions noted are these: M28E mutant versus wild-type EfaUPPS. The essentials: as §1
For assay [18], the target named is T2, EfaUPPS N31E mutant (Enterococcus faecalis, UniProt Q831K9, N37E).
T2 sequence (Q831K9 1-271 N37E): T1 sequence (Q831K9 1-271 M34W) with W34M, N37E
In words: UPPS inhibition assay, mutant enzyme. In kind it is biochemical. The conditions noted are these: N31E mutant versus wild-type EfaUPPS. The essentials: as §1

Assay [19] relates to UPPS-overexpressed E. coli BAS 849. In words: In vivo growth inhibition assay on agar. In kind it is cell-based, Escherichia coli. The conditions noted are these: overexpression of EfaUPPS, SauUPPS and EcoUPPS; compound at 8 μg/mL; IPTG 0.5 mM. The essentials: as §2
The target in assay [20] is T1, EfaUPPS M28W mutant. In words: Surface plasmon resonance binding assay. The conditions noted are these: SPR. In a few lines: (§4)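 Point mutants of E. faecalis UPPS were made by site-directed mutagenesis and purified like wild type (Ni-NTA, then gel filtration). Enzyme (50 μg/mL) was amine-coupled to a carboxymethyl dextran chip. Test compound (0.4–50 μM) in phosphate-buffered saline with 0.005% Tween-20, pH 7.8, was flowed at 25 μL/min: 1.5 min association, 2.5 min dissociation. Reference-cell signal was subtracted, and KD came from a 1:1 model.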

Assay [21] addresses EfaUPPS M28A mutant. In words: UPPS inhibition assay, mutant enzyme. In kind it is biochemical, Enterococcus faecalis. The conditions noted are these: M28A mutant versus wild-type EfaUPPS. The essentials:
as §1

Assay [22] deals with T2, EfaUPPS N31E mutant. In words: Surface plasmon resonance binding assay. The conditions noted are these: SPR. In a few lines: as §4
Assay [23] concerns the target EfaUPPS R42A mutant (Enterococcus faecalis, UniProt Q831K9, R48A). The experiment in a line: UPPS inhibition assay, mutant enzyme. In kind it is biochemical. In a few lines:
as §1

Where a chain is given by its changes, count along the chain named. In brackets after ≈: the same amount, converted by molar mass.

Regarding `CN(C)[C@@H]1C(O)=C(C(N)=O)C(=O)[C@@]2(O)C(O)=C3C(=O)c4c(O)cccc4[C@@](C)(O)[C@H]3C[C@@H]12` [Tet, tetracycline, reference compound], the “IC50 fold higher than that for VirA” value in assay [1] turned out to be 12 fold; in assay [2] it was 6 fold; in assay [3], 6 fold. In addition, in assay [4] (EfaUPPS), the SPR binding signals entry is on record as “cannot detect any binding signals”. In assay [5], the IC50 is 15 µM.

On to `COc1cc(O)c2c(O)c3c(c4c2c1[C@]1(C4)C(C)=CCCC1(C)C)[C@H](O)[C@@]1(O)CC(=O)C(C(N)=O)=C(O)[C@@]1(O)C3=O` [VirA, viridicatumtoxin A], for which the “susceptibility of mutant compared with wild-type enzyme” value in assay [6] and in assay [23] was “more susceptible” in each case. Further, the “growth of E. coli BAS 849” value in assay [7] is recorded as “completely inhibited”; in [19], “rescued the cell growth”. For the same molecule, the values for the MIC in [8] and in [13] were over 64 µg/mL and 8 µg/mL (≈ 14.1 µM), respectively. Also, the “change of IC50 of mutant compared with wild-type enzyme” value in assay [9], in assay [11] and in [12] was “decreased IC50” throughout. For the same molecule, the IC50-MT/IC50-WT in [10] is reported as 10.7; in assay [14], 0.2; in [15], 4.5; in assay [16], 6.0; in assay [17] it was 123.3; in assay [18] it was 42.4. The same molecule had an IC50-MT/IC50-WT in assay [21] of 0.5. Besides, the IC50 stood at 1.6 µM in assay [1], 4.1 µM in assay [2] (SauUPPS), 3.9 µM in assay [3] (EcoUPPS) and 700 µM in assay [5]. Besides, the dissociation constant (Kd) in [20] came out at 9.8 µM; in assay [22] it was 322 µM; in assay [4] it was 123 µM. The “binding affinity fold higher than the wild-type enzyme” value in assay [20] is recorded as “about 12 fold”. In addition, the “binding affinity decreased, fold, versus wild type” value in assay [22] is on record as “approximately 3 fold”.

For the molecule viridicatumtoxin B [VirB], the “growth of E. coli BAS 849” value in assay [7] is “completely inhibited”; in [19], “rescued the cell growth”. Also, the MIC is over 64 µg/mL in [8] and 8 µg/mL in [13]. In addition, the half-maximal inhibitory concentration (IC50) in assay [1] was 0.0581 µM; in assay [5], 600 µM. Further, in [4], the Kd turned out to be 11.5 µM.

The values above are taken from publication PMC9040061 (ACS infectious diseases, 2020).
